Consider eight molecules from ChEMBL document CHEMBL1149217, “3-trifluoromethyl-4-nitro-5-arylpyrazoles are novel K(ATP) channel agonists” (Bioorg Med Chem Lett, 2004).

Sulfonylurea receptor 1, Kir6.2, sequence (Q14654 whole entry): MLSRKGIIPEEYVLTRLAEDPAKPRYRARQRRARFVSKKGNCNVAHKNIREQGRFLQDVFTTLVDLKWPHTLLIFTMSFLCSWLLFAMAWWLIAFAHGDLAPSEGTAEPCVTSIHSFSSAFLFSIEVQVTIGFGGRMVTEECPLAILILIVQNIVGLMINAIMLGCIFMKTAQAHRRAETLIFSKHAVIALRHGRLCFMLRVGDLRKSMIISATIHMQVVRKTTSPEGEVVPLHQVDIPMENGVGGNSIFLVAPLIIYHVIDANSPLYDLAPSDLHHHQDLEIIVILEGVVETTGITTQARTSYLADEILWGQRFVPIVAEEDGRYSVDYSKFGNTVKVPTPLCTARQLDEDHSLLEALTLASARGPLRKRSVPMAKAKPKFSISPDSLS
Sulfonylurea receptor 1, Kir6.2, sequence (Q09428 whole entry): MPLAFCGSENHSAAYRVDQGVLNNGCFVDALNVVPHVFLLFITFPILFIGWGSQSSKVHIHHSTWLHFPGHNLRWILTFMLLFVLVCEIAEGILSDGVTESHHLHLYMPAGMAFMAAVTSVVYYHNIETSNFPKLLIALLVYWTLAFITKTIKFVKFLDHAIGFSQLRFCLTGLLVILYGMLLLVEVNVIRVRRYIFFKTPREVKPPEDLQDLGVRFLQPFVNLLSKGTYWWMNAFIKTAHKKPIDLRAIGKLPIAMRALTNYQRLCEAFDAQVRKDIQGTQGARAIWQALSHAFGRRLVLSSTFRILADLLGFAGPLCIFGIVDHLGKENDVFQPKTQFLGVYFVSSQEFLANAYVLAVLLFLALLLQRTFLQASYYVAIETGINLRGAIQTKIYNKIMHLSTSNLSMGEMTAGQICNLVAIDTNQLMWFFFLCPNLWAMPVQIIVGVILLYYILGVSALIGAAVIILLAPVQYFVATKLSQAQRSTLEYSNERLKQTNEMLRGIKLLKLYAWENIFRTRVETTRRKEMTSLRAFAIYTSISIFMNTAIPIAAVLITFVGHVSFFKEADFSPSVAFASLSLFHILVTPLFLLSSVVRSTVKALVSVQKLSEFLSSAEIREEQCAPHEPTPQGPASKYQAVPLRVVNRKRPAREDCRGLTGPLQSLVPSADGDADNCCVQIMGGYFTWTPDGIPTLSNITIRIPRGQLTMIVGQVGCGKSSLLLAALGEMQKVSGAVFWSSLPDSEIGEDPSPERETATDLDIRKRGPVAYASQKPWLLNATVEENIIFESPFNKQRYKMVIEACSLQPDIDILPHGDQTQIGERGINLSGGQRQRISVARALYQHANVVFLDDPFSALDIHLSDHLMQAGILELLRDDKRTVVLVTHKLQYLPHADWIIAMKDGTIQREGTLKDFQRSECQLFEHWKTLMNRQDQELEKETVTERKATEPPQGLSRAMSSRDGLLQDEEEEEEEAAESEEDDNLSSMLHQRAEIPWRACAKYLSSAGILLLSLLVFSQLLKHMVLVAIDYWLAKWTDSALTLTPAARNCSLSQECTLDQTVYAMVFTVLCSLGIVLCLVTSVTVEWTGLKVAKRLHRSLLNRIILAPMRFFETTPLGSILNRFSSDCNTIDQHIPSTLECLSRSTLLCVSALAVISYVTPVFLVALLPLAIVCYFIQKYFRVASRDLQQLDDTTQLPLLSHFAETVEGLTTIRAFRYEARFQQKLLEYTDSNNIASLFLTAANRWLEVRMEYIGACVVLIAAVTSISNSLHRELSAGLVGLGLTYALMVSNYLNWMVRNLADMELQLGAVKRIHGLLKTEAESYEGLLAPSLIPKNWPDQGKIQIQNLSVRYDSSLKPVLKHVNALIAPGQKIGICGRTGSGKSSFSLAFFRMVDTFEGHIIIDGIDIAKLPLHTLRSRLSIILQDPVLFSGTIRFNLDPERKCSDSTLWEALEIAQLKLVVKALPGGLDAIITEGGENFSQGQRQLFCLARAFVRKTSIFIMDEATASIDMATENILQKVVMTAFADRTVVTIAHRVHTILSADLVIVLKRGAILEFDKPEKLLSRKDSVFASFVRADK

The first assay concerns the target Sulfonylurea receptor 1, Kir6.2 (Homo sapiens, UniProt Q09428+Q14654). Put plainly: […] of human KATP (SUR1/Kir6.2) channel expressed in Xenopus oocytes. Format: functional, cell-based, Oocyte.
Conditions: not given
The method in brief:
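ATP-sensitive K+ currents were recorded by excised-patch clamp from inside-out macropatches pulled from Xenopus oocytes expressing human SUR1/Kir6.2. Values are means of 3-6 experiments.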
On to `O=[N+]([O-])c1c(C(F)(F)F)n[nH]c1-c1ccccc1`, for which the midpoint of the response, the EC50, lay at 30 µM.
With `O=[N+]([O-])c1ccc(-c2cc(C(F)(F)F)[nH]n2)cc1`, the EC50 – broadly, the concentration giving half of the maximal effect – was > 30 µM.
The same measure, in the same setting: then `O=[N+]([O-])c1ccc(-c2[nH]nc(C(F)(F)F)c2[N+](=O)[O-])cc1`, with 0.7 µM; and `O=[N+]([O-])c1c(-c2ccc(F)cc2F)n[nH]c1C(F)(F)F`, with 1.15 µM.
Still for that read-out and setting: then `O=[N+]([O-])c1ccc(-c2noc(C(F)(F)F)c2[N+](=O)[O-])cc1`, with > 30 µM.
On to `O=[N+]([O-])c1c(C(F)(F)F)n[nH]c1-c1ccc(C(F)(F)F)cc1C(F)(F)F`, for which the response was half-maximal at 0.54 µM (EC50).

A further assay has as its target T1, Sulfonylurea receptor 1, Kir6.2 (Homo sapiens) (UniProt Q14654+Q09428). Kind of assay: Percent maximal agonist response of human KATP (SUR1/Kir6.2) channel expressed in Xenopus oocytes. It counts as functional, cell-based. Conditions: Oocyte. The method in brief: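 ATP-sensitive K+ currents were recorded by excised-patch clamp from inside-out macropatches pulled from Xenopus oocytes expressing human SUR1/Kir6.2. Compounds were tested across a dose range to give dose–response curves. […] Values are means of 3-6 experiments.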
On to `CC1=Nc2ccc(Cl)cc2S(=O)(=O)N1`, for which the Max response was 100%.
Molecule `O=[N+]([O-])c1ccc(-c2[nH]nc(C(F)(F)F)c2[N+](=O)[O-])cc1` came in with a Max response of 94%.
Still for that read-out and setting: as for `O=[N+]([O-])c1c(C(F)(F)F)n[nH]c1-c1ccc(C(F)(F)F)cc1C(F)(F)F`, the figure is 197%; as for `O=[N+]([O-])c1c(C(F)(F)F)n[nH]c1-c1ccc(F)cc1F`, 113%.

Another assay addresses T1, Sulfonylurea receptor 1, Kir6.2 (Homo sapiens). Put plainly: Percent maximal agonist response of human KATP (SUR1/Kir6.2) channel expressed in Xenopus oocytes at 30 uM. It counts as functional, cell-based. As to conditions: Oocyte. In outline: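 Inside-out macropatches were excised from Xenopus oocytes expressing human SUR1/Kir6.2, and ATP-sensitive K+ currents were recorded. […] Means of 3-6 experiments.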
In the case of `O=[N+]([O-])c1c(C(F)(F)F)n[nH]c1-c1ccccc1`, the Max response stood at 38%.
The same measure, in the same setting: as for `O=[N+]([O-])c1ccc(-c2cc(C(F)(F)F)[nH]n2)cc1`, the figure is 8%.
